Active and inactive are the calls of the source. The rule behind the calls is not given here.
What was measured:
[1] = Antiproliferative activity against human CRL1739 cells by MTT assay; type: functional, cell-based
How it was run: (§1)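 Cells were grown in medium with 10% heat-inactivated FBS, penicillin G and streptomycin, and were plated in 96-well plates. One day after seeding, they were exposed for 72 h to 0–100 µM compound (DMSO stock diluted in complete medium, final DMSO 1%). Viability was read by MTT reduction. IC50 values came from fitting the dose-response curves to a sigmoidal model.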

J82 = assay: Antiproliferative activity against human J82 cells by MTT assay; type: functional, cell-based; how it was run: as §1
AGS = assay: Antiproliferative activity against human AGS cells by MTT assay; type: functional, cell-based; how it was run: as §1
SK-MES-1 = assay: Antiproliferative activity against human SKMES1 cells by MTT assay; type: functional, cell-based; how it was run: as §1
[2] = (§2) Antiproliferative activity against human HTB-58 cells by MTT assay; type: functional, cell-based; how it was run: as §1
[3] = (§3) Antiproliferative activity against human HTB-1 cells by MTT assay; type: functional, cell-based; how it was run: as §1
[4] = Antiproliferative activity against human CCL171 cells by MTT assay; type: cell-based; how it was run: as §1
MRC5 = assay: Antiproliferative activity against human MRC5 cells by MTT assay; type: cell-based; how it was run: as §1
HTB-58 = assay: as §2; type: functional, cell-based; how it was run: as §1
HTB-1 = assay: as §3; type: functional, cell-based; how it was run: as §1

Structure (SMILES): CNc1c(OC)cc2ccnc3c2c1C(=O)c1cc(OC)ccc1-3 [DAURIOXOISOAPORPHINE C]
- IC50 [1]: > 2090 nM
- IC50 (J82): > 2090 nM
- IC50 (AGS): > 2090 nM
- IC50 (SK-MES-1): > 2090 nM
- IC50 [2]: > 2090 nM
- IC50 [3]: > 2090 nM

Structure (SMILES): COc1cc2c3c(c1)C(=O)c1ccccc1C3=NCC2
- IC50 [1]: > 2090 nM
- IC50 (J82): > 2090 nM
- IC50 (AGS): > 2090 nM
- IC50 (SK-MES-1): > 2090 nM
- IC50 [2]: > 2090 nM
- IC50 [3]: > 2090 nM

Structure (SMILES): COc1cc2c3c(c1[N+](=O)[O-])C(=O)c1ccccc1C3=NCC2
- IC50 [1]: > 2090 nM
- IC50 (J82): > 2090 nM
- IC50 (AGS): > 2090 nM
- IC50 (SK-MES-1): > 2090 nM
- IC50 [2]: > 2090 nM
- IC50 [3]: > 2090 nM

Structure (SMILES): COc1ccc2c(c1)C(=O)c1c(N)c(OC)c(OC)c3ccnc-2c13 [DAURIOXOISOPORPHINE B]
- IC50 [1]: > 3000 nM
- IC50 (J82): > 3000 nM
- IC50 (AGS): > 3000 nM
- IC50 (SK-MES-1): > 3000 nM
- IC50 [2]: > 3000 nM
- IC50 [3]: > 3000 nM

Structure (SMILES): COc1ccc2c(c1)C(=O)c1c(NCCc3ccc(O)cc3)c(OC)cc3ccnc-2c13 [DAURIOXOISOPORPHINE A]
- IC50 [1]: > 3000 nM
- IC50 (J82): > 3000 nM
- IC50 (AGS): > 3000 nM
- IC50 (SK-MES-1): > 3000 nM
- IC50 [2]: > 3000 nM
- IC50 [3]: > 3000 nM

Structure (SMILES): COc1ccc2c(c1)C(=O)c1c(NCCc3ccc(O)cc3)c(OC)c(OC)c3ccnc-2c13 [TYRAMINOPORPINE]
- IC50 [1]: > 2090 nM
- IC50 (J82): > 2090 nM
- IC50 (AGS): > 2090 nM
- IC50 (SK-MES-1): > 2090 nM
- IC50 [2]: > 2090 nM
- IC50 [3]: > 2090 nM

Structure (SMILES): COc1cc2c3c(nccc3c1[N+](=O)[O-])-c1ccccc1C2=O
- IC50 [1]: 4500 nM
- Activity [4]: Non-toxic
- Activity (J82): inactive
- Activity (MRC5): Non-toxic
- IC50 (AGS): 4500 nM
- Activity (SK-MES-1): inactive
- Activity (HTB-58): inactive
- Activity (HTB-1): inactive

Structure (SMILES): COc1cc2ccnc3c2c(c1[N+](=O)[O-])C(=O)c1ccccc1-3
- IC50 [1]: > 2090 nM
- IC50 (J82): > 2090 nM
- IC50 (AGS): > 2090 nM
- IC50 (SK-MES-1): > 2090 nM
- IC50 [2]: > 2090 nM
- IC50 [3]: > 2090 nM

Structure (SMILES): COc1cc2c3c(nccc3c1N)-c1ccccc1C2=O
- IC50 [1]: > 2090 nM
- IC50 (J82): > 2090 nM
- IC50 (AGS): > 2090 nM
- IC50 (SK-MES-1): > 2090 nM
- IC50 [2]: > 2090 nM
- IC50 [3]: > 2090 nM

Structure (SMILES): COc1cc2c3c(nccc3c1)-c1ccccc1C2=O
- IC50 [1]: > 2090 nM
- IC50 (J82): > 2090 nM
- IC50 (AGS): > 2090 nM
- IC50 (SK-MES-1): > 2090 nM
- IC50 [2]: > 2090 nM
- IC50 [3]: > 2090 nM

Structure (SMILES): COc1cc2c3c(c1[N+](=O)[O-])CCN=C3c1ccccc1C2=O
- IC50 [1]: > 2090 nM
- IC50 (J82): > 2090 nM
- IC50 (AGS): > 2090 nM
- IC50 (SK-MES-1): > 2090 nM
- IC50 [2]: > 2090 nM
- IC50 [3]: > 2090 nM

Structure (SMILES): COc1cc2ccnc3c2c(c1N)C(=O)c1ccccc1-3 [LAKSHMININE]
- IC50 [1]: > 2090 nM
- IC50 (J82): > 2090 nM
- IC50 (AGS): > 2090 nM
- IC50 (SK-MES-1): > 2090 nM
- IC50 [2]: > 2090 nM
- IC50 [3]: > 2090 nM

— ChEMBL document CHEMBL1649338, “Synthesis of lakshminine and antiproliferative testing of related oxoisoaporphines” (J Nat Prod, 2010)
